Results from ChEMBL document CHEMBL1140779, “Trisubstituted 1,2,4-triazoles as ligands for the ghrelin receptor: on the significance of the orientation and substitution at position 3” (Bioorg Med Chem Lett, 2008).

How the values were obtained:
[1] = target: T1, Growth hormone secretagogue receptor type 1 (Homo sapiens, UniProt Q92847); test: Agonist activity at human GHSR1a receptor expressed in CHO cells assessed as intracellular calcium mobilization at 10 uM relative to ghrelin; assay type: functional, cell-based
Method in brief: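 Transiently electroporated hGHS-R1a CHO cells loaded with Fluo-4AM; compound at 10 µM, triplicate, at least 2 independent experiments; fluorescence rise (485/525 nm, 60 s read) compared with buffer-only basal; maximal output taken as that of 0.1 µM ghrelin.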

[2] = target: T1, Growth hormone secretagogue receptor type 1; test: Antagonist activity at human GHSR1a receptor expressed in CHO cells assessed as reduction of ghrelin-induced intracellular calcium mobilization; assay type: functional, cell-based
[3] = target: T1, Growth hormone secretagogue receptor type 1; test: Displacement of [125I]His9-ghrelin from human GHSR1a receptor expressed in LLC PK1 cells; assay type: cell-based
[4] = target: T1, Growth hormone secretagogue receptor type 1; test: Antagonist activity at human GHSR1a receptor expressed in CHO cells assessed as intracellular calcium mobilization
[5] = target: T1, Growth hormone secretagogue receptor type 1; test: Agonist activity at human GHSR1a receptor expressed in CHO cells assessed as intracellular calcium mobilization; assay type: functional, cell-based

T1 sequence (Q92847 whole entry): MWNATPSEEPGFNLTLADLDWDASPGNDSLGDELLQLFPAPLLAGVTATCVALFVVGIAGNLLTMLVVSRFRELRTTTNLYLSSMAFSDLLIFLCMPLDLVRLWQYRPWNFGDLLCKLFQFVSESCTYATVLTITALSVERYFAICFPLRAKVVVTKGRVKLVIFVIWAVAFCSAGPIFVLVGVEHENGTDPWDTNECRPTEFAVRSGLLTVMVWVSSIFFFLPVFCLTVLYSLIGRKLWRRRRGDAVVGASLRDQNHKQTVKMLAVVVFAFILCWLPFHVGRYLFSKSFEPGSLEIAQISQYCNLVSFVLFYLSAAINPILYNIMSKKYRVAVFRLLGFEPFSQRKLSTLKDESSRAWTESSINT

Structure (SMILES)	Activity [1] [%]	IC50 [2] [nM]	Kb [2] [nM]	IC50 [3] [nM]	Kb [4] [nM]	EC50 [5] [nM]
COc1ccc(Cn2c(CCc3c[nH]c4ccccc34)nnc2[C@H](Cc2c[nH]c3ccccc23)NC(=O)[C@@H]2CCCN2)cc1	0	–	–	650	440	–
COc1ccc(Cn2c(CCc3c[nH]c4ccccc34)nnc2[C@H](Cc2c[nH]c3ccccc23)NC(=O)C2CCOCC2)cc1	0	–	–	1300	–	24
COc1ccc(Cn2c(CCc3c[nH]c4ccccc34)nnc2[C@H](Cc2c[nH]c3ccccc23)NC(=O)C2CCNCC2)cc1	100	–	–	7	–	32
COc1ccc(Cn2c(CCc3c[nH]c4ccccc34)nnc2[C@@H](Cc2c[nH]c3ccccc23)NC(=O)[C@@H]2CCCN2)cc1	–	–	–	–	6	–
COc1ccc(Cn2c(CCc3c[nH]c4ccccc34)nnc2[C@@H](Cc2c[nH]c3ccccc23)NC(=O)C2CCOCC2)cc1	2	–	–	45	–	24
COc1ccc(Cn2c(CCc3c[nH]c4ccccc34)nnc2[C@@H](Cc2c[nH]c3ccccc23)NC(=O)c2ccccn2)cc1	0	–	–	8	–	–
COc1ccc(Cn2c(CCc3c[nH]c4ccccc34)nnc2[C@H](Cc2c[nH]c3ccccc23)NC(=O)C(C)(C)N)cc1	31	–	–	140	–	–
COc1ccc(Cn2c(CCc3c[nH]c4ccccc34)nnc2[C@@H](CC(=O)OCc2ccccc2)NC(=O)C(C)(C)N)cc1	5	–	–	450	–	–
COc1ccc(Cn2c(Cc3ccccc3)nnc2[C@@H](Cc2ccccc2)NC(=O)C(C)(C)N)cc1	6	–	–	> 1000	–	–
COc1ccc(Cn2c(CCc3c[nH]c4ccccc34)nnc2[C@@H](Cc2c[nH]c3ccccc23)NC(=O)C(C)(C)N)cc1	–	190	–	–	–	–

Further lines, results first:

Activity [1] [%]	IC50 [2] [nM]	Kb [2] [nM]	IC50 [3] [nM]	Kb [4] [nM]	EC50 [5] [nM]	Structure (SMILES)
9	870	19	–	–	–	COc1ccc(Cn2c(Cc3ccccc3)nnc2[C@@H](Cc2c[nH]c3ccccc23)NC(=O)C(C)(C)N)cc1
5	–	–	> 1000	–	–	COc1ccc(Cn2c(Cc3ccccc3)nnc2[C@H](Cc2c[nH]c3ccccc23)NC(=O)C(C)(C)N)cc1
17	–	–	> 1000	–	–	COc1ccc(Cn2c(CCCc3ccccc3)nnc2[C@H](Cc2c[nH]c3ccccc23)NC(=O)C(C)(C)N)cc1
0	–	–	–	–	–	COc1ccc(Cn2c(Cc3ccccc3)nnc2[C@@H](Cc2c[nH]c3ccccc23)NC(=O)C(C)(C)N)c(OC)c1
0	620	–	–	–	–	COc1ccc(Cn2c(CCc3c[nH]c4ccccc34)nnc2[C@@H](Cc2c[nH]c3ccccc23)NC(=O)C(C)(C)N)c(OC)c1
0	600	–	–	–	–	COc1ccc(Cn2c(CCCc3ccccc3)nnc2[C@@H](Cc2c[nH]c3ccccc23)NC(=O)C(C)(C)N)cc1
4	–	–	450	–	–	COc1ccc(Cn2c(CCc3ccccc3)nnc2[C@H](Cc2c[nH]c3ccccc23)NC(=O)C(C)(C)N)c(OC)c1
11	–	–	> 1000	–	–	COc1ccc(Cn2c(Cc3ccccc3)nnc2[C@H](Cc2c[nH]c3ccccc23)NC(=O)C(C)(C)N)c(OC)c1
6	–	–	200	–	–	COc1ccc(Cn2c(CCc3c[nH]c4ccccc34)nnc2[C@@H](Cc2ccccc2)NC(=O)C(C)(C)N)cc1
2	275	–	–	–	–	COc1ccc(Cn2c(CCc3ccccc3)nnc2[C@@H](Cc2c[nH]c3ccccc23)NC(=O)C(C)(C)N)cc1
0	800	–	–	–	–	COc1ccc(Cn2c(CCc3ccccc3)nnc2[C@@H](Cc2c[nH]c3ccccc23)NC(=O)C(C)(C)N)c(OC)c1
0	–	–	> 1000	–	–	COc1ccc(Cn2c(CCc3ccccc3)nnc2[C@H](Cc2c[nH]c3ccccc23)NC(=O)C(C)(C)N)cc1
4	3200	69	–	–	–	COc1ccc(Cn2c(CCc3c[nH]c4ccccc34)nnc2[C@H](Cc2c[nH]c3ccccc23)NC(=O)C(C)(C)N)c(OC)c1
0	–	–	800	–	–	COc1ccc(Cn2c(CCc3c[nH]c4ccccc34)nnc2[C@@H](COCc2ccccc2)NC(=O)C(C)(C)N)cc1
